The source of these data is ChEMBL document CHEMBL3045755, “Specific and differential inhibition of very-long-chain fatty acid elongases from Arabidopsis thaliana by different herbicides” (Proc Natl Acad Sci U S A, 2004).

The source made the active and inactive calls. No cut-off for these calls is given here.

In one data set the test system is Saccharomyces cerevisiae. The experiment in a line: Growth inhibition of Saccharomyces cerevisiae INVSc1 at 100 uM after 18 to 20 hr. The format is organism-based. Conditions: in vivo. In short, it runs like this:
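Yeast strains expressing the active elongases were induced in raffinose/galactose medium with herbicide at 100 μM for the 18–20 h incubation. Growth was followed by optical density and compared with cultures lacking inhibitor.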

In a further data set the test system is Arabidopsis thaliana. The experiment in a line: Herbicidal activity against Arabidopsis thaliana assessed as apperance of fiddle head phenotype. The format is functional, organism-based.
Data set [1] concerns the target T1, 3-ketoacyl-CoA synthase 20 (Arabidopsis thaliana) (UniProt Q9FG87).
T1 sequence (whole entry): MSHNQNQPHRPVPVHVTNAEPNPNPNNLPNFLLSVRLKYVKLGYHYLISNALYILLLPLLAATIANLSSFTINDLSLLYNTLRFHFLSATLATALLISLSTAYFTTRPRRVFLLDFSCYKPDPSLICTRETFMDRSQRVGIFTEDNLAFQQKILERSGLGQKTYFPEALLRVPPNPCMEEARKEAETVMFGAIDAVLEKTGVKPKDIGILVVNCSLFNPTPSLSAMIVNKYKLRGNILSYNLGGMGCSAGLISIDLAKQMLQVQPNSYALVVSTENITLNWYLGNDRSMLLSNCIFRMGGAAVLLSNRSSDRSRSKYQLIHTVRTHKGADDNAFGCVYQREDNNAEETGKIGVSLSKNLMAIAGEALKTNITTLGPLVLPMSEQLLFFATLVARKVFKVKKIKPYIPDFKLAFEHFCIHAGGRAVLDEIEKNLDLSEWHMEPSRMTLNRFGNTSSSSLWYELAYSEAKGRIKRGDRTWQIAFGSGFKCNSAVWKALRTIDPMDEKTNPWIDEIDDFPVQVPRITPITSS
The experiment in a line: Inhibition of Arbidopsis thaliana C-terminal His-tagged At5g43760 expressed in Saccharomyces cerevisiae INVSc1 at 100 uM after 18 to 20 hr by GC/MS analysis. In short, it runs like this:
(§1)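 pYES2 galactose-inducible constructs in INVSc1, grown at 28°C in uracil-dropout minimal medium with 2% glucose. Log-phase cells were induced in 1% raffinose/2% galactose with herbicide at final 100 μM, in 50-ml culture for 18–20 h, then freeze-dried. FAMEs were made in 1 M methanolic HCl/5% dimethoxypropane at 80°C for 1 h under N2 and run on GC/MS. VLCFA profile was compared with herbicide-free elongase-expressing cells.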

Data set [2] concerns the target T2, 3-ketoacyl-CoA synthase 2 (Arabidopsis thaliana) (UniProt Q5XEP9).
T2 sequence (whole entry): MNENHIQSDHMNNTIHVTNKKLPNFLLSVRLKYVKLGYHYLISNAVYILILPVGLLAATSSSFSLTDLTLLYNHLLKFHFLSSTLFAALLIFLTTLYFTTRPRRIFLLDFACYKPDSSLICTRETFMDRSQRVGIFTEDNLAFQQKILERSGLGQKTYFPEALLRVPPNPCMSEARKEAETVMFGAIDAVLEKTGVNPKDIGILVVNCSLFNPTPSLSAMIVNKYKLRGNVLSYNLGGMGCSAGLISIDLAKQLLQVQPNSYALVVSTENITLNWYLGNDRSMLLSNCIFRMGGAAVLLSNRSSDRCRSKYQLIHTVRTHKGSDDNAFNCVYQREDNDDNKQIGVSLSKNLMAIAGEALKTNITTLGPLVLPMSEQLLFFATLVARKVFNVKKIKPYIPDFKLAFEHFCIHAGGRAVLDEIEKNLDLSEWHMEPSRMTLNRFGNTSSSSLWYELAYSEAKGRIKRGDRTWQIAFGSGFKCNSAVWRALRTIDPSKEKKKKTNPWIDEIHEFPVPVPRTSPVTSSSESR
The experiment in a line: Inhibition of Arbidopsis thaliana C-terminal His-tagged At1g04220 expressed in Saccharomyces cerevisiae INVSc1 at 100 uM after 18 to 20 hr by GC/MS analysis. In short, it runs like this: as §1

Data set [3] has as its target T3, 3-ketoacyl-CoA synthase 5 (Arabidopsis thaliana) (UniProt Q9C6L5).
T3 sequence (whole entry): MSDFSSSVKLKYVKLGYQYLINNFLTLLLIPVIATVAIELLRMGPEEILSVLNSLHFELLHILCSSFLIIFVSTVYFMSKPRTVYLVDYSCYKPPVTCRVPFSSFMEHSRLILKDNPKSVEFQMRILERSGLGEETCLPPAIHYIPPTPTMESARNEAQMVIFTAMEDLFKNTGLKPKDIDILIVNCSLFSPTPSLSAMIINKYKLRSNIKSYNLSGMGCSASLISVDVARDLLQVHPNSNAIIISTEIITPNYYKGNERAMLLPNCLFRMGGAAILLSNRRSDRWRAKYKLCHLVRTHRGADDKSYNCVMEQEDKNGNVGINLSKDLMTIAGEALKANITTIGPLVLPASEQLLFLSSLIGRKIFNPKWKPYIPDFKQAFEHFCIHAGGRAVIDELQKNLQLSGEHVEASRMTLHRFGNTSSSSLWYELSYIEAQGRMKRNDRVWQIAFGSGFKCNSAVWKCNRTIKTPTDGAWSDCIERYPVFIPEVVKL
The experiment in a line: Inhibition of Arbidopsis thaliana C-terminal His-tagged CER60 expressed in Saccharomyces cerevisiae INVSc1 at 100 uM after 18 to 20 hr by GC/MS analysis. In short, it runs like this:
as §1

Data set [4] concerns the target T4, 3-ketoacyl-CoA synthase 17 (Arabidopsis thaliana) (UniProt O65677).
T4 sequence (whole entry): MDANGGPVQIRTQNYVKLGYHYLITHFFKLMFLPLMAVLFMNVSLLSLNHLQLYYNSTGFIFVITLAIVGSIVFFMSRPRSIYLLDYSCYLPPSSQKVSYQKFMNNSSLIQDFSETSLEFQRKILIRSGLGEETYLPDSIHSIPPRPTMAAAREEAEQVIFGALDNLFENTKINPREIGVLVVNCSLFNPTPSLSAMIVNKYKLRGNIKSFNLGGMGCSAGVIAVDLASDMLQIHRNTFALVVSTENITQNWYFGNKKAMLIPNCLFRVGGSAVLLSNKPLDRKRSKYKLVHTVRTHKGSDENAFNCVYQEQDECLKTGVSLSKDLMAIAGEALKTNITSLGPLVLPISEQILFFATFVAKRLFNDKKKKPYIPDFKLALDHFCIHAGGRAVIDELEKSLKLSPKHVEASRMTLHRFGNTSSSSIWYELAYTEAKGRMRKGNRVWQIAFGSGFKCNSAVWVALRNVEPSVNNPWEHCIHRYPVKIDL
The experiment in a line: Inhibition of Arbidopsis thaliana C-terminal His-tagged KCS2 expressed in Saccharomyces cerevisiae INVSc1 at 100 uM after 18 to 20 hr by GC/MS analysis. In short, it runs like this:
as §1

For data set [5], the target named is T5, 3-ketoacyl-CoA synthase 1 (Arabidopsis thaliana) (UniProt Q9MAM3).
T5 sequence (whole entry): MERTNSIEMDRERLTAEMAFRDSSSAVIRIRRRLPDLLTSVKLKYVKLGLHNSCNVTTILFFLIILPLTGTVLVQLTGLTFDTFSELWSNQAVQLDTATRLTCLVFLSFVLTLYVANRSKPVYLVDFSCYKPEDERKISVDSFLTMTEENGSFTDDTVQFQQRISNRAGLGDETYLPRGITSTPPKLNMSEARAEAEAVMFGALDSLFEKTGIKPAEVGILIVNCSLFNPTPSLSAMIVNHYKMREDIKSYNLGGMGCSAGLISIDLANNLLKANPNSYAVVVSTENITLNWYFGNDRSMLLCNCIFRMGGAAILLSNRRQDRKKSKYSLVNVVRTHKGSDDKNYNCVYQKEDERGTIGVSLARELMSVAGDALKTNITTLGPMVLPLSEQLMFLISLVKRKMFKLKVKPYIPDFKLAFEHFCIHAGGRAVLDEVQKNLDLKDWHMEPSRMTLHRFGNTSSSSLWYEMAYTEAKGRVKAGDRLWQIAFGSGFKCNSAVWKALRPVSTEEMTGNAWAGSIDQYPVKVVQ
The experiment in a line: Inhibition of Arbidopsis thaliana C-terminal His-tagged KCS1 expressed in Saccharomyces cerevisiae INVSc1 at 100 uM after 18 to 20 hr by GC/MS analysis. In short, it runs like this: as §1

Data set [6] concerns the target T6, 3-ketoacyl-CoA synthase 18 (Arabidopsis thaliana) (UniProt Q38860).
T6 sequence (whole entry): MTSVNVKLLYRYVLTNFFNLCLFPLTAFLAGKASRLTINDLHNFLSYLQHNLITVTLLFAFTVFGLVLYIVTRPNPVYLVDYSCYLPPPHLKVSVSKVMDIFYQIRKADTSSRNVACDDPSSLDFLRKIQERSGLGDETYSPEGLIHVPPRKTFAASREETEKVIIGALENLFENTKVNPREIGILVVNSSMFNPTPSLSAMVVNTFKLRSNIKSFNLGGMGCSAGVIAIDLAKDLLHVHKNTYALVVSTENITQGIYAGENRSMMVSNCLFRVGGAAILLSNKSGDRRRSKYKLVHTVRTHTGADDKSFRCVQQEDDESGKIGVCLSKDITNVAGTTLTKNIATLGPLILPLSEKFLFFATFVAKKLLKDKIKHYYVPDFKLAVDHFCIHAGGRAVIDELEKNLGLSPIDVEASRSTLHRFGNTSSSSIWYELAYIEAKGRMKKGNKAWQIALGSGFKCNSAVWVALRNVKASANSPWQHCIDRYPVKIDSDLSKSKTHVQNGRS
The experiment in a line: Inhibition of Arbidopsis thaliana C-terminal His-tagged FAE1 expressed in Saccharomyces cerevisiae INVSc1 at 100 uM after 18 to 20 hr by GC/MS analysis. In short, it runs like this: as §1

For `CCc1cccc(CC)c1N(COC)C(=O)CCl` [ALACHLOR], the Activity result in the data set with Saccharomyces cerevisiae is recorded as “Non-toxic”. Besides, the result in the data set on Arabidopsis thaliana was inactive. In addition, the inhibition entry in data set [1], in data set [3], in data set [4] and in data set [5] was “Active” each time. The inhibition result in data set [2] and in data set [6] was “inactive” in each case.

For the molecule `CCS(=O)(=O)Oc1ccc2c(c1)C(C)(C)CO2` [BENFURESATE], the Activity result with Saccharomyces cerevisiae is on record as “Non-toxic”. Moreover, in the data set with Arabidopsis thaliana, the outcome was Active. Moreover, the inhibition entry in data set [1], in data set [2], in data set [3], in data set [4], in data set [5] and in data set [6] was “inactive” in each case.

On to `CCN(CC)C(=O)n1cnc(S(=O)(=O)c2c(C)cc(C)cc2C)n1` [CAFENSTROLE], for which, in the data set with Saccharomyces cerevisiae, the Activity result is recorded as “Non-toxic”. Besides, the result in the data set with Arabidopsis thaliana was Active. For the same molecule, the inhibition entry in data set [1], in data set [2], in data set [3], in data set [4], in data set [5] and in data set [6] was “Active” throughout.

In the case of `CN(C)C(=O)C(c1ccccc1)c1ccccc1` [DIPHENAMIDE], in the data set with Saccharomyces cerevisiae, the Activity result is given as “Non-toxic”. For the same molecule, the result with Arabidopsis thaliana was inactive. The inhibition result in data set [1], in data set [2], in data set [3], in data set [4], in data set [5] and in data set [6] was “inactive” each time.

`CCOC1Oc2ccc(OS(C)(=O)=O)cc2C1(C)C` (configuration not stated) [ETHOFUMESATE]: the Activity entry in the data set on Saccharomyces cerevisiae is “Non-toxic”. Moreover, in the data set on Arabidopsis thaliana, the result was Active. In addition, the inhibition result in data set [1], in data set [2], in data set [3], in data set [4], in data set [5] and in data set [6] was “inactive” throughout.

In the case of `CCN(C(=O)n1nnn(-c2ccccc2Cl)c1=O)C1CCCCC1` [FENTRAZAMIDE], the Activity entry in the data set with Saccharomyces cerevisiae is on record as “Non-toxic”. Moreover, in the data set with Arabidopsis thaliana, the result was Active. The inhibition entry in data set [1], in data set [4] and in data set [5] was “Active” in each case. Moreover, the inhibition entry in data set [2], in data set [3] and in data set [6] was “inactive” in each case.

As to `CC(C)N(C(=O)COc1nnc(C(F)(F)F)s1)c1ccc(F)cc1` [FLUFENACET], the Activity entry in the data set with Saccharomyces cerevisiae is “Non-toxic”. Also, the result in the data set on Arabidopsis thaliana was Active. The inhibition result in data set [1], in data set [2], in data set [3], in data set [4], in data set [5] and in data set [6] was “Active” each time.

Turning to `CCN(CC)C(=O)C(C)Oc1cccc2ccccc12` (configuration not stated) [NAPROPAMIDE], in the data set on Saccharomyces cerevisiae, the Activity result is on record as “Non-toxic”. The result in the data set with Arabidopsis thaliana was inactive. Also, the inhibition entry in data set [1], in data set [2], in data set [3], in data set [4], in data set [5] and in data set [6] was “inactive” in each case.

Take `CC(C)N(C(=O)SCC(Cl)=C(Cl)Cl)C(C)C` [TRIALLATE]: in the data set with Saccharomyces cerevisiae, the Activity entry is listed as “Non-toxic”. In addition, the outcome with Arabidopsis thaliana was inactive. For the same molecule, the inhibition entry in data set [1], in data set [2], in data set [4], in data set [5] and in data set [6] was “inactive” in each case. Moreover, in data set [3], the inhibition entry was “Active”.
